The test system of data set [1] is Rattus norvegicus. As to the kind of experiment: In vivo inhibition of GlyT1 in Sprague-Dawley rat assessed as CSF glycine levels at 10 mg/kg, po administered as single dose measured after 90 mins by LC-MS/MS analysis relative to control. Type of data set: functional. Summed up: (§1)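 Male Sprague-Dawley rats (300−400 g, n = 5), fed ad libitum, dosed orally at 10 mg/kg (10 mL/kg) in NMP/PEG400/water (10:50:40), with a vehicle group (n = 5) in each study. CSF (~100 µL) taken under anaesthesia at 90 min. Glycine derivatised with Marfey's reagent, 13C2-15N-glycine internal standard, LC-MS/MS in negative ion mode. Expressed as % of vehicle; 1-way ANOVA.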

For data set [2], the system named is Rattus norvegicus. As to the kind of experiment: In vivo inhibition of GlyT1 in Sprague-Dawley rat assessed as increase in CSF glycine levels at 10 mg/kg, po administered as single dose measured after 90 mins by LC-MS/MS analysis relative to control. Type of data set: functional. Also on record: scale not given: the % may be the effect or the level left. Summed up:
as §1

Data set [3] can be described thus: Apparent permeability from apical to basolateral side in MDCK-MDR1 cells monolayer at 5 uM after 60 mins by LC-MS/MS analysis. The following applies: dog.
Data set [4] has as its target T1, Sodium- and chloride-dependent glycine transporter 1 (Homo sapiens, UniProt P48067).
T1 sequence (P48067 whole entry): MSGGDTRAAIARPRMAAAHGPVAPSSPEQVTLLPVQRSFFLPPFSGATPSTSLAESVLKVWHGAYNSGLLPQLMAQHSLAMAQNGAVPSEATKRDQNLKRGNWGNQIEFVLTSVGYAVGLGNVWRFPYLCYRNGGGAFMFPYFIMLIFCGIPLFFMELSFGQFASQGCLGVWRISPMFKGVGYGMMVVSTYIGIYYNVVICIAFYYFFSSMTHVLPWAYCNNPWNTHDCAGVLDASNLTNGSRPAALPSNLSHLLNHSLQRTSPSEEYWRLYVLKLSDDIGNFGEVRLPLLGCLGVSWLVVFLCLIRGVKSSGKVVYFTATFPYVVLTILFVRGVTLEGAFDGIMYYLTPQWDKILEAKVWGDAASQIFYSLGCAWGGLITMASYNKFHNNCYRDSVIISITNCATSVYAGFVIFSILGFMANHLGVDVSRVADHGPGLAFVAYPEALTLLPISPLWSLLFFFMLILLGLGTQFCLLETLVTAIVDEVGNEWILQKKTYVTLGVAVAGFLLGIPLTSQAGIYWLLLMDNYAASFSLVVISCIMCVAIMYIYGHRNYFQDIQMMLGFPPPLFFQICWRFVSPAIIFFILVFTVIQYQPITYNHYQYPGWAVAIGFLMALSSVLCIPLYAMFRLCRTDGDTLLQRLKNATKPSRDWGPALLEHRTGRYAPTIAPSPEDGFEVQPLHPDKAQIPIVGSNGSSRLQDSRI
As to the kind of experiment: Inhibition of recombinant human GlyT1c expressed in HEK293 cells assessed as reduction in [14C]glycine uptake after 2 hrs by microbeta scintillation counting method. Type of data set: cell-based.

Data set [5] is described as follows: Intrinsic clearance in human liver microsomes at 1 uM assessed per mg protein at 37 degC up to 60 mins in presence of NADPH by HPLC-MS analysis. The following applies: read-out: CLH. Type of data set: ADME, microsome. A general note: Liver microsomes are vesicles of endoplasmic reticulum, rich in cytochrome P450 enzymes.
For data set [6], the target named is T2, Sodium- and chloride-dependent glycine transporter 1 (Rattus norvegicus, UniProt P28572).
T2 sequence (P28572 whole entry): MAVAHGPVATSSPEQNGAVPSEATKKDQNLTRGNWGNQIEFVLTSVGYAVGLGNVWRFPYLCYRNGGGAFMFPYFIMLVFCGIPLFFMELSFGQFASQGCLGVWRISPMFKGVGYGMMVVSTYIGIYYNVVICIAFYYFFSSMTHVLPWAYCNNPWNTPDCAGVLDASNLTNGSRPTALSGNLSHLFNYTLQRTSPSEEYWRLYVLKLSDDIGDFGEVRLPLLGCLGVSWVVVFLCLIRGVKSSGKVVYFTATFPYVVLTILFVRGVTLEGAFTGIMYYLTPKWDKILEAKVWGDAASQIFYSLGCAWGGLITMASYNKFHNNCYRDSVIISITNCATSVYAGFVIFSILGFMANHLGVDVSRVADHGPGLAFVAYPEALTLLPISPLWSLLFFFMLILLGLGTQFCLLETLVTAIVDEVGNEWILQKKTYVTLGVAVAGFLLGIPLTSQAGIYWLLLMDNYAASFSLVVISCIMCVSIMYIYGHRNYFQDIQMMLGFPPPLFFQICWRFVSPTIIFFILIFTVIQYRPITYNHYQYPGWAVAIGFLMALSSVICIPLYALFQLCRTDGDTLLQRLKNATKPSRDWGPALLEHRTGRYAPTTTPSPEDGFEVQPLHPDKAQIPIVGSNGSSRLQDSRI
As to the kind of experiment: Inhibition of GlyT1 in primary rat cortical neurons assessed as reduction in [14C]glycine uptake after 2 hrs by microbeta scintillation counting method.

The nature of data set [7]: Intrinsic clearance in rat liver microsomes at 1 uM assessed per mg protein at 37 degC up to 30 mins in presence of NADPH by HPLC-MS analysis. Type of data set: ADME, microsome. The following applies: read-out: CLH.
Data set [8] is described as follows: Apparent permeability from basolateral to apical side in MDCK-MDR1 cells monolayer at 5 uM after 60 mins by LC-MS/MS analysis. The following applies: dog.
The nature of data set [9]: Permeability of the compound at pH 7.4 at 100 uM after 60 mins by PAMPA-BBB assay. In general terms: PAMPA measures passive passage across an artificial lipid membrane.
Data set [10] deals with Cytochrome P450 3A4 (Homo sapiens, UniProt P08684). As to the kind of experiment: Inhibition of CYP3A4 in human liver microsomes using midazolam as substrate measured after 7 mins in presence of NADPH by LC-MS/MS analysis.
Data set [11] has as its target Cytochrome P450 2C19 (Homo sapiens, UniProt P33261). Briefly: Inhibition of CYP2C19 in human liver microsomes using S-mephenytoin as substrate measured after 10 mins in presence of NADPH by LC-MS/MS analysis.
Data set [12] deals with T3, Cytochrome P450 1A2 (Homo sapiens, UniProt P05177).
T3 sequence (P05177 whole entry): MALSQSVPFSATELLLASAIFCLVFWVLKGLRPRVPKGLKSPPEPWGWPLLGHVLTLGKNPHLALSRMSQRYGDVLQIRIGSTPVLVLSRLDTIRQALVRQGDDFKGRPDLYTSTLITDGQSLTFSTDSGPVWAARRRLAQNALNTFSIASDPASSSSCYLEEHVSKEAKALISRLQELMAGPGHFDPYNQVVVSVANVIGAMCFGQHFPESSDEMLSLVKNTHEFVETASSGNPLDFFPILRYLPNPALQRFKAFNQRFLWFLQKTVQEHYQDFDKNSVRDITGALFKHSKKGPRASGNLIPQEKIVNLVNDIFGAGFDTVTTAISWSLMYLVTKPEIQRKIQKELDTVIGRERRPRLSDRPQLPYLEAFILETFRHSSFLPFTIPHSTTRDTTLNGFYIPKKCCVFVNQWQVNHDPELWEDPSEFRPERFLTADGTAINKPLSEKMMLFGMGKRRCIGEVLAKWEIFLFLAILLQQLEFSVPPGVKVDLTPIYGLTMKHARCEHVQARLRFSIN
Briefly: Inhibition of CYP1A2 in human liver microsomes using phenacetin as substrate measured after 10 mins in presence of NADPH by LC-MS/MS analysis.

Data set [13] has as its target Voltage-gated inwardly rectifying potassium channel KCNH2 (Homo sapiens, UniProt Q12809). As to the kind of experiment: Inhibition of human ERG expressed in CHO cells at 10 nM to 10 uM at holding potential of -80 mV measured after 5 mins by QPatch automated patch clamp electrophysiology method. (In general: In patch-clamp work, channel activity is measured electrically.)

Data set [14] deals with Cytochrome P450 2C9 (Homo sapiens, UniProt P11712). As to the kind of experiment: Inhibition of CYP2C9 in human liver microsomes using diclofenac as substrate measured after 10 mins in presence of NADPH by LC-MS/MS analysis.
Data set [15] has as its target T4, Sodium- and chloride-dependent glycine transporter 2 (Homo sapiens, UniProt Q9Y345).
T4 sequence (Q9Y345 whole entry): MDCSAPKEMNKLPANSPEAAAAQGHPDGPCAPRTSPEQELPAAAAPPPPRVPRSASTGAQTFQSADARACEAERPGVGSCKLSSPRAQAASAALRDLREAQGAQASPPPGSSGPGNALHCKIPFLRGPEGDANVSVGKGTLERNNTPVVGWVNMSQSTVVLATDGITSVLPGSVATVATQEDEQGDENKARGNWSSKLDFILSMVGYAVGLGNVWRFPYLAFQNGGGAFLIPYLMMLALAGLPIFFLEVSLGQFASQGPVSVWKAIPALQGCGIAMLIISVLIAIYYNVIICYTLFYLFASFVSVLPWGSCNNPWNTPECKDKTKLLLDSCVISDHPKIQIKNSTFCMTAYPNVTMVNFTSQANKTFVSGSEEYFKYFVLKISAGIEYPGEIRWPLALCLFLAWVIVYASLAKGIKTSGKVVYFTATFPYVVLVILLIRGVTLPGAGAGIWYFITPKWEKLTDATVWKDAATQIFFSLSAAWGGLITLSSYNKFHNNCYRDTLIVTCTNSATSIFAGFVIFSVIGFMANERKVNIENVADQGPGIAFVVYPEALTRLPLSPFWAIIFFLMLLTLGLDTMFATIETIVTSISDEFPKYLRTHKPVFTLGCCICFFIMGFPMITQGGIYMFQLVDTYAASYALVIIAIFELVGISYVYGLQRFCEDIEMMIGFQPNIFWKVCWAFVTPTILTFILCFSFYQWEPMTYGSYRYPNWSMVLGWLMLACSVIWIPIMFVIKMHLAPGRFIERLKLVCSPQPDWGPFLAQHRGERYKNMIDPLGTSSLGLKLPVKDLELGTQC
As to the kind of experiment: Inhibition of recombinant human GlyT2 expressed in HEK293 cells assessed as reduction in [14C]glycine uptake after 2 hrs by microbeta scintillation counting method. Type of data set: cell-based.

For data set [16], the target named is Cytochrome P450 2D6 (Homo sapiens, UniProt P10635). Briefly: Inhibition of CYP2D6 in human liver microsomes using dextromethorphan as substrate measured after 10 mins in presence of NADPH by LC-MS/MS analysis.
A short description of data set [17]: Efflux ratio of apparent permeability from basolateral to apical over apical to basolateral side in MDCK-MDR1 cells at 5 uM after 60 mins by LC-MS/MS analysis. The following applies: dog.

pIC50: −log10 of the molar value.

Chain of Cytochrome P450 2C19 (P33261 whole entry): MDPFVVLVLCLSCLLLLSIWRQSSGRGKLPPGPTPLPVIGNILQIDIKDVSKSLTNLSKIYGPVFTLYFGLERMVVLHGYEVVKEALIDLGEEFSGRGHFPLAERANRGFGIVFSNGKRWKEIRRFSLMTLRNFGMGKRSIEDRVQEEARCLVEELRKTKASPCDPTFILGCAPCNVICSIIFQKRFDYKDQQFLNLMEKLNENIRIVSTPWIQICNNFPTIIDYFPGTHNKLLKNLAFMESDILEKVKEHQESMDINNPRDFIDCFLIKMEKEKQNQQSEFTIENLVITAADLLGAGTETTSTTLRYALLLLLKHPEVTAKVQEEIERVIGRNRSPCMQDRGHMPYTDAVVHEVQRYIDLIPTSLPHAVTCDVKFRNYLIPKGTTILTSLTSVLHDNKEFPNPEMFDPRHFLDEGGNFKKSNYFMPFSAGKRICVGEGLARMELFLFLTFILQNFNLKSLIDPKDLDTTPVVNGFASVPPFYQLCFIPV
Chain of Cytochrome P450 2D6 (P10635 whole entry): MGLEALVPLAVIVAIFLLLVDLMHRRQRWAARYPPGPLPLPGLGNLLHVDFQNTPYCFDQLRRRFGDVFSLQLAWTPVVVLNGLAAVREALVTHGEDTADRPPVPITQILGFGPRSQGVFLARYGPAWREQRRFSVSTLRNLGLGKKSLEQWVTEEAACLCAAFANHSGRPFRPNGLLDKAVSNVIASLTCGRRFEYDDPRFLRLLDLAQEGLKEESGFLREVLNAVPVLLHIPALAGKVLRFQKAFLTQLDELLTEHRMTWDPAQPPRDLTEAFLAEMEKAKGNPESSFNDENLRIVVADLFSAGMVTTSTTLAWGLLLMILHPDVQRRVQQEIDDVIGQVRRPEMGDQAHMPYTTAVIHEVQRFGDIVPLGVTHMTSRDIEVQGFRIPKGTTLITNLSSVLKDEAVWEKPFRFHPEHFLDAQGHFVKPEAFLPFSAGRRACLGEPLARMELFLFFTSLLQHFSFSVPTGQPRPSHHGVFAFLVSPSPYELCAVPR
Chain of Cytochrome P450 3A4 (P08684 whole entry): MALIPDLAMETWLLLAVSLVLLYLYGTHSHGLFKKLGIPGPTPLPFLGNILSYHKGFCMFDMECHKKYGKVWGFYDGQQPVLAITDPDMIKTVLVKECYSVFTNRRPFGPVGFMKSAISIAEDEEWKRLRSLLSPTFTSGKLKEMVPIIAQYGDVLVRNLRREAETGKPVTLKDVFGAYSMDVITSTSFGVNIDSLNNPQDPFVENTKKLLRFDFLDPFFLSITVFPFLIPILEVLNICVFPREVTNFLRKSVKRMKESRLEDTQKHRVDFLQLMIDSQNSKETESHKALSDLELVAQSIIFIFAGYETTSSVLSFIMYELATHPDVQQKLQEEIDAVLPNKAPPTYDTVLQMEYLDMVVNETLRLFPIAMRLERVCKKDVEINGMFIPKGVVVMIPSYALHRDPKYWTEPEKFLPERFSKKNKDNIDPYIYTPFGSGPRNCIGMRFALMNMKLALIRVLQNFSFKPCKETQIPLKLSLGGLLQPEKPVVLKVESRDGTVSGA
Chain of Voltage-gated inwardly rectifying potassium channel KCNH2 (Q12809 whole entry): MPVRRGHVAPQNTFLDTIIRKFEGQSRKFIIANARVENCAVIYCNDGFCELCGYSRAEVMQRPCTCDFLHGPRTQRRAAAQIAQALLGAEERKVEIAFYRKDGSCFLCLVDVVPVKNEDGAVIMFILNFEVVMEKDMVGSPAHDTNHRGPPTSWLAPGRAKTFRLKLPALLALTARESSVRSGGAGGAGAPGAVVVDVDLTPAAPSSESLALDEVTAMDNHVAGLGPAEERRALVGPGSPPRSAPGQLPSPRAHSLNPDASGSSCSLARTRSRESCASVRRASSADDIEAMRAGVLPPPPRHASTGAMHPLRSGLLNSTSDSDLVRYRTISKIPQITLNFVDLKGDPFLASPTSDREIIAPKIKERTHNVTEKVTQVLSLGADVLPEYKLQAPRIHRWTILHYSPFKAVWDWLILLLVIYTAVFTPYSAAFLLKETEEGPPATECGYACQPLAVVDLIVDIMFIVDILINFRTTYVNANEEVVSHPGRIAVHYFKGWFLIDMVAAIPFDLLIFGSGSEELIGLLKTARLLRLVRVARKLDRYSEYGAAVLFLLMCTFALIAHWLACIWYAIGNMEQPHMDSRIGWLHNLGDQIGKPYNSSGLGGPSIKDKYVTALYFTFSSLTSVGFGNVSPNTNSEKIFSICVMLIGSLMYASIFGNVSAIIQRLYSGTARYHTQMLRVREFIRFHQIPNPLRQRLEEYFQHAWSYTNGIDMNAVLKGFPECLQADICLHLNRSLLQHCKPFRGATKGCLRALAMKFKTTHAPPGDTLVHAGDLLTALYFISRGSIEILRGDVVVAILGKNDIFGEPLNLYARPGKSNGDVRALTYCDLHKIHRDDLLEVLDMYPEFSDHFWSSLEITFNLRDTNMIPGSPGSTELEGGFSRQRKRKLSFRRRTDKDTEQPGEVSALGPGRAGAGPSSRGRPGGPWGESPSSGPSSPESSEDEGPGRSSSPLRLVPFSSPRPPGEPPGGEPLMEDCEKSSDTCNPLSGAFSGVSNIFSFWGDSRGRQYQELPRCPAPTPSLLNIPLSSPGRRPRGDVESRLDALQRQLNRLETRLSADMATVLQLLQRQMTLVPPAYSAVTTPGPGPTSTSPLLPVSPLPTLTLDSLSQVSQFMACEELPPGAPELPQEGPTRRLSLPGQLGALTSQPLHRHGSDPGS
Chain of Cytochrome P450 2C9 (P11712 whole entry): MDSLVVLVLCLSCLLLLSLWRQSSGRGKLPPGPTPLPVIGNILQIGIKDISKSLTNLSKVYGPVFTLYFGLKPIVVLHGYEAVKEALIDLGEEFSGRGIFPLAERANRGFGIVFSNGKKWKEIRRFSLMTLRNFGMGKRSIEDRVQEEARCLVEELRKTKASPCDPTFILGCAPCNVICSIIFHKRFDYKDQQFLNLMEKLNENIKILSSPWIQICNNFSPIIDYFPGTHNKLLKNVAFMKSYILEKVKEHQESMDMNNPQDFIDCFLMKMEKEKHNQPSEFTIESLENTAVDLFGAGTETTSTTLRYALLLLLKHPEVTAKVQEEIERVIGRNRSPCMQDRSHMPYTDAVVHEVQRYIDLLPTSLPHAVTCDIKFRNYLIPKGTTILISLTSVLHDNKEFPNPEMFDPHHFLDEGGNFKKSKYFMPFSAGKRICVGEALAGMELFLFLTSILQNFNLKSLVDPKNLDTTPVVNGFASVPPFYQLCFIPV

For the compound `C[C@H](Oc1ccc(S(C)(=O)=O)cc1C(=O)N1Cc2cn(-c3ccccc3F)nc2C1)C(F)(F)F`, the Activity in data set [1] stood at 9.5 µM; in data set [2] it was 169%.
What is called Papp A→B is the apparent permeability from the apical to the basolateral side of a cell layer. One may read the pIC50 as the IC50 on a negative log10 scale, so that one unit is a factor of ten. By Papp B→A is commonly meant how fast a substance crosses the layer from the basolateral side. As usually defined, the Papp is the rate of passage across a membrane or cell layer, normalised by area and donor concentration. With `Cc1cc(-n2cc3c(n2)CN(C(=O)c2cc(C#N)ccc2OCC2CC2)C3)ccn1`, in [3], the Papp A→B at 1 h, 5 µM is 41 ×10⁻⁶ cm/s. The figures for the pIC50 in [4] and in data set [6] were 6.36 and 6.16, respectively. Also, the results for the microsomal CLint at 1 µM in data set [5] and in [7] were 22.2 µL/min/mg and 7 µL/min/mg, respectively. Besides, in data set [8], the Papp B→A at 1 h, 5 µM is 51.6 ×10⁻⁶ cm/s. In addition, the Papp at 1 h, 100 µM in [9] was more than 10 ×10⁻⁶ cm/s.
The term efflux ratio denotes a quotient of directional permeabilities that is used to spot active efflux. Regarding `CCS(=O)(=O)c1ccc(O[C@@H](C)C(F)(F)F)c(C(=O)N2Cc3cn(-c4cncc(F)c4)nc3C2)c1`, the pIC50 in data set [10], in data set [11], in data set [12], in data set [13], in data set [14] and in data set [15] was less than 5.00 throughout. Besides, the negative logarithm of the IC50 (pIC50) in [16] is less than 5.00; in [4] it was 7.57; in data set [6], 8.10. Moreover, in [3], the apparent permeability from apical to basolateral (Papp A→B) at 1 h, 5 µM came to 5.8 ×10⁻⁶ cm/s. Further, the microsomal CLint at 1 µM was 1.3 µL/min/mg in data set [5] and 5.4 µL/min/mg in [7]. In addition, the Papp B→A at 1 h, 5 µM in data set [8] was 99 ×10⁻⁶ cm/s. Also, the efflux ratio at 1 h, 5 µM in [17] stood at 17.2.
As for `CCS(=O)(=O)c1ccc(O[C@@H](C)C(F)(F)F)c(C(=O)N2Cc3cn(-c4ccccc4F)nc3C2)c1`, the pIC50 in [10], in data set [11], in data set [12], in data set [13], in [14] and in data set [15] was less than 5.00 throughout. Moreover, the values for the negative-log IC50 (pIC50) in data set [16], in data set [4] and in data set [6] were less than 5.00, 7.54 and 8.05, respectively. In addition, the apical-to-basolateral permeability (Papp A→B) at 1 h, 5 µM in data set [3] stood at 18 ×10⁻⁶ cm/s. In addition, the microsomal CLint at 1 µM in [5] was determined as 0.9 µL/min/mg. Also, in data set [8], the Papp B→A at 1 h, 5 µM came out at 51.9 ×10⁻⁶ cm/s. The efflux ratio at 1 h, 5 µM in [17] amounted to 2.9.
Take `C[C@H](Oc1ccc(C#N)cc1C(=O)N1Cc2cn(-c3cncc(F)c3)nc2C1)C(F)(F)F`: the Activity was 7.2 µM in data set [1] and 109% in [2]. The pIC50 was less than 5.00 in data set [15], 7.16 in data set [4] and 7.09 in [6].
As to `CC(C)S(=O)(=O)c1ccc(O[C@@H](C)C(F)(F)F)c(C(=O)N2Cc3cn(-c4ccccc4)nc3C2)c1`, the pIC50 in [10], in [11], in [12], in data set [13], in data set [14] and in data set [15] was less than 5.00 each time. Also, the negative-log IC50 (pIC50) in data set [16] is less than 5.00; in [4], 6.39; in data set [6], 7.10. In addition, the Papp A→B at 1 h, 5 µM in data set [3] came to 56.6 ×10⁻⁶ cm/s. In addition, the microsomal CLint at 1 µM was found to be 10 µL/min/mg in data set [5] and 1.8 µL/min/mg in data set [7]. Moreover, the Papp B→A at 1 h, 5 µM in data set [8] was determined as 123 ×10⁻⁶ cm/s. Further, in [17], the efflux ratio at 1 h, 5 µM came to 2.2.
